ChEMBL document CHEMBL1154352, “Toll-like receptor 7 selective synthetic oligoribonucleotide agonists: synthesis and structure-activity relationship studies” (J Med Chem, 2009)
Activity calls are given as the source filed them. No cut-off for these calls is given here.

Assays:
[1] = Metabolic stability in human serum assessed as full length product remaining after 10 mins by HPLC; format: ADME, cell-free; details: read-out: Stability
How it was run: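 About 0.5 A260 units compound in 1% human serum in PBS, 37 °C; aliquot taken at 10 min, analysed by anion-exchange HPLC for percent intact full-length product.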

[2] = target: T1, Toll-like receptor 7 (Homo sapiens) (UniProt Q9NYK1); assay: Activation of human TLR7 expressed in HEK293XL assessed as fold induction of NF-kappaB activity at 50 ug/ml after 18 hrs by reporter gene assay relative to control
T1 sequence (whole entry): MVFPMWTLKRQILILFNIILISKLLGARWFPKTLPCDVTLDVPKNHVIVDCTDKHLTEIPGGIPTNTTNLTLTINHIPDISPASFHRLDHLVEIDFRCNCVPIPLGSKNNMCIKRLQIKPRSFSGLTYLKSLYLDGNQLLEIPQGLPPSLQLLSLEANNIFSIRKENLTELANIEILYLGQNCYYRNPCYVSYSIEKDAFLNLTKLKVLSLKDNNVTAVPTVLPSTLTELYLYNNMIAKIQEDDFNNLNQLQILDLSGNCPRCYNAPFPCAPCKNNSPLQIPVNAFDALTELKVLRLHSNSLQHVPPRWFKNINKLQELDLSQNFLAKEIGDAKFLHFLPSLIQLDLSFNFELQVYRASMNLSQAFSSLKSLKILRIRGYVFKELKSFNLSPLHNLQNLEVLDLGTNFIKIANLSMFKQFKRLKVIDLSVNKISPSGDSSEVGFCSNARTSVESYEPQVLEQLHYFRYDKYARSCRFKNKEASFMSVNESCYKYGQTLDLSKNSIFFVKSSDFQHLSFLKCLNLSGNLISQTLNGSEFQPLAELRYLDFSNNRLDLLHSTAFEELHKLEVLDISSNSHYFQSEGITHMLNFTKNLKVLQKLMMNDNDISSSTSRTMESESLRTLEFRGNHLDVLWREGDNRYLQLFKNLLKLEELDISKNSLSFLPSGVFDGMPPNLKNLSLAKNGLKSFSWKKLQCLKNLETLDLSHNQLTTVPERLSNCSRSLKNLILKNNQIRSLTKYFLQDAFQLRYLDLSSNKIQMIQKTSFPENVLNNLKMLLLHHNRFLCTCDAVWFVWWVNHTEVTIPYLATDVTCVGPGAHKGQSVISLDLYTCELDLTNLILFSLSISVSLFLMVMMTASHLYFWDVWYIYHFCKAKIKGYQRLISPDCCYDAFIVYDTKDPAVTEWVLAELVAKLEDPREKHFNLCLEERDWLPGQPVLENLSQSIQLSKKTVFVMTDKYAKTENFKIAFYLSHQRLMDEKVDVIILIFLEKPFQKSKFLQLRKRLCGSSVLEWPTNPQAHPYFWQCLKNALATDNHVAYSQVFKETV
How it was run: (§1)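 HEK293 cells stably expressing human TLR7 or TLR8, transiently transfected with SEAP reporter plasmid; medium replaced, SIMRA compounds added, 18 h incubation. Supernatant SEAP measured by QuantiBlue; expressed as fold increase in NF-κB activity over PBS control. Tabulated data at 50 μg/mL, representative of three independent experiments.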

[3] = target: T2, Toll-like receptor 8 (Homo sapiens) (UniProt Q9NR97); assay: Activation of human TLR8 expressed in HEK293XL assessed as fold induction of NF-kappaB activity at 50 ug/ml after 18 hrs by reporter gene assay relative to control; how it was run: as §1
T2 sequence (whole entry): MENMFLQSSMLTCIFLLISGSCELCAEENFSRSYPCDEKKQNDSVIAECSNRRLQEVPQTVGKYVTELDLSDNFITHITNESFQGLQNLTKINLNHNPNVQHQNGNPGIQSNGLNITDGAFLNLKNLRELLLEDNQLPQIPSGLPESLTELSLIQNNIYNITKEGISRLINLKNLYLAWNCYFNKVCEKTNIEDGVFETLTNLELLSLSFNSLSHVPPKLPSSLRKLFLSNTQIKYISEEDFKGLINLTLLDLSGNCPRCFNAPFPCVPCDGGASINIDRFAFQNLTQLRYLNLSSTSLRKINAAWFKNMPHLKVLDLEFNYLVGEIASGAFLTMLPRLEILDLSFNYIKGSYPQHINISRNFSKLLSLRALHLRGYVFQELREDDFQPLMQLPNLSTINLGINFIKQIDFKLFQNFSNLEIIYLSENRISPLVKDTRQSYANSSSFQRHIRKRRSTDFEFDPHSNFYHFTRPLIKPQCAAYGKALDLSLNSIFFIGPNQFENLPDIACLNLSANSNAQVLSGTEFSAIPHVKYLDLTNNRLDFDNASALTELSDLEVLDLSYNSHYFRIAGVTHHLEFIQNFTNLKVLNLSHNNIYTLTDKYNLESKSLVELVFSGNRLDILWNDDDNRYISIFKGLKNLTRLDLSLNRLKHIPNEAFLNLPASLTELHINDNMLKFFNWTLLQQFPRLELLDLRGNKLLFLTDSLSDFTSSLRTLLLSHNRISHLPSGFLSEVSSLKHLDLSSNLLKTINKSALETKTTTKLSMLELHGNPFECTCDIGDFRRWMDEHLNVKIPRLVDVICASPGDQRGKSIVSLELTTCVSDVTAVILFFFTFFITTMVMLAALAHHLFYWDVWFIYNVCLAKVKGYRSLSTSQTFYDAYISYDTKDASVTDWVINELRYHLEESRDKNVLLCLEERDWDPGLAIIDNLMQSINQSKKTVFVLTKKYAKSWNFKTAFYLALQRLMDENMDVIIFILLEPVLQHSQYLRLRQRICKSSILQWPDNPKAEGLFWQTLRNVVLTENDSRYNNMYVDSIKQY

Homo sapiens = species on record: Homo sapiens; assay: Ratio of human TLR7 activity to human TLR8 activity
How it was run: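 TLR7/TLR8 ratio computed from fold NF-κB (SEAP reporter) activation in HEK293 cells stably expressing human TLR7 versus TLR8, compounds at 50 μg/mL, 18 h exposure; representative of three independent experiments.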

Splenocyte [4] = assay: Immunomodulatory activity in C57BL/6 mouse splenocytes bearing TLR7 receptor assessed as IL6 release at 100 ug/ml after 24 hrs by ELISA; format: functional, cell-based
How it was run: (§2)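 C57BL/6 splenocytes in RPMI 1640 with 10% FBS, penicillin/streptomycin, 2 mM L-glutamine, plated at 5 × 10^6 cells/mL; compounds in PBS added, 37 °C for 24 h. Supernatant IL-12 and IL-6 by ELISA; representative of three independent experiments.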

Splenocyte [5] = assay: Immunomodulatory activity in C57BL/6 mouse splenocytes bearing TLR7 receptor assessed as IL12 release at 100 ug/ml after 24 hrs by ELISA; format: functional, cell-based; how it was run: as §2
PBMC = assay: Immunomodulatory activity in human PBMC assessed as induction of TNFalpha at 100 ug/ml after 24 hrs; format: functional, cell-based
How it was run: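 Human PBMCs plated at 5 × 10^6 cells/mL; compounds dissolved in PBS added at various concentrations, 37 °C for 24 h. Supernatant cytokines/chemokines quantified with human Luminex multiplex kit.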

remaining at 10 min [1] [%]	fold change (FC) [2]	fold change (FC) [3]	Ratio (Homo sapiens)	Activity (Splenocyte [4])	Activity (Splenocyte [5])	Structure (SMILES)	Activity (PBMC) [pg/mL]
84	17.5	1.6	10.9	Active	Active	Nc1ccn([C@@H]2O[C@H](CO[C@H]3[C@@H](O)[C@H](n4cnc5c(N)ncnc54)O[C@@H]3COP(=O)(S)O[C@H]3[C@@H](O)[C@H](n4ccc5c(=O)[nH]c(N)nc54)O[C@@H]3COP(=O)(S)O[C@H]3[C@@H](O)[C@H](n4ccc(=O)[nH]c4=O)O[C@@H]3COP(=O)(S)O[C@H]3[C@@H](O)[C@H](n4cnc5c(N)ncnc54)O[C@@H]3COP(=O)(S)O[C@H]3[C@@H](O)[C@H](n4ccc5c(=O)[nH]c(N)nc54)O[C@@H]3COP(=O)(S)O[C@H]3[C@@H](O)[C@H](n4ccc(=O)[nH]c4=O)O[C@@H]3CO)[C@@H](OP(=O)(S)OC[C@H]3O[C@@H](n4ccc5c(=O)[nH]c(N)nc54)[C@H](O)[C@@H]3OP(=O)(S)OC[C@H]3O[C@@H](n4cnc5c(N)ncnc54)[C@H](O)[C@@H]3OP(=O)(S)OC[C@H]3O[C@@H](n4ccc(=O)[nH]c4=O)[C@H](O)[C@@H]3OP(=O)(S)OC[C@H]3O[C@@H](n4ccc(=O)[nH]c4=O)[C@H](O)[C@@H]3OP(=O)(S)OCC(O)COP(=O)(S)O[C@H]3[C@@H](O)[C@H](n4ccc(=O)[nH]c4=O)O[C@@H]3COP(=O)(S)O[C@H]3[C@@H](O)[C@H](n4ccc(=O)[nH]c4=O)O[C@@H]3COP(=O)(S)O[C@H]3[C@@H](O)[C@H](n4cnc5c(N)ncnc54)O[C@@H]3COP(=O)(S)O[C@H]3[C@@H](O)[C@H](n4ccc5c(=O)[nH]c(N)nc54)O[C@@H]3COP(=O)(S)O[C@H]3[C@@H](O)[C@H](n4ccc(N)nc4=O)O[C@@H]3CO[C@H]3[C@@H](O)[C@H](n4cnc5c(N)ncnc54)O[C@@H]3COP(=O)(S)O[C@H]3[C@@H](O)[C@H](n4ccc5c(=O)[nH]c(N)nc54)O[C@@H]3COP(=O)(S)O[C@H]3[C@@H](O)[C@H](n4ccc(=O)[nH]c4=O)O[C@@H]3COP(=O)(S)O[C@H]3[C@@H](O)[C@H](n4cnc5c(N)ncnc54)O[C@@H]3COP(=O)(S)O[C@H]3[C@@H](O)[C@H](n4ccc5c(=O)[nH]c(N)nc54)O[C@@H]3COP(=O)(S)O[C@H]3[C@@H](O)[C@H](n4ccc(=O)[nH]c4=O)O[C@@H]3CO)[C@H]2O)c(=O)n1 (some centres undefined)	0
76	18.4	0.6	30.7	Active	Active	Nc1ccn([C@@H]2O[C@H](COP(=O)(S)O[C@H]3[C@@H](O)[C@H](n4cnc5c(N)ncnc54)O[C@@H]3COP(=O)(S)O[C@H]3[C@@H](O)[C@H](n4cnc5c(N)ncnc54)O[C@@H]3CO)[C@@H](OP(=O)(S)OC[C@H]3O[C@@H](n4ccc(=O)[nH]c4=O)[C@H](O)[C@@H]3OP(=O)(S)OC[C@H]3O[C@@H](n4ccc5c(=O)[nH]c(N)nc54)[C@H](O)[C@@H]3OP(=O)(S)OC[C@H]3O[C@@H](n4cnc5c(N)ncnc54)[C@H](O)[C@@H]3OP(=O)(S)OC[C@H]3O[C@@H](n4cnc5c(N)ncnc54)[C@H](O)[C@@H]3OP(=O)(S)OC[C@H]3O[C@@H](n4ccc5c(=O)[nH]c(N)nc54)[C@H](O)[C@@H]3OP(=O)(S)OC[C@H]3O[C@@H](n4ccc(N)nc4=O)[C@H](O)[C@@H]3OP(=O)(S)OC[C@H]3O[C@@H](n4ccc(=O)[nH]c4=O)[C@H](O)[C@@H]3OP(=O)(S)OC[C@H]3O[C@@H](n4ccc5c(=O)[nH]c(N)nc54)[C@H](O)[C@@H]3OP(=O)(S)OCC(O)COP(=O)(S)O[C@H]3[C@@H](O)[C@H](n4ccc5c(=O)[nH]c(N)nc54)O[C@@H]3COP(=O)(S)O[C@H]3[C@@H](O)[C@H](n4ccc(=O)[nH]c4=O)O[C@@H]3COP(=O)(S)O[C@H]3[C@@H](O)[C@H](n4ccc(N)nc4=O)O[C@@H]3COP(=O)(S)O[C@H]3[C@@H](O)[C@H](n4ccc5c(=O)[nH]c(N)nc54)O[C@@H]3COP(=O)(S)O[C@H]3[C@@H](O)[C@H](n4cnc5c(N)ncnc54)O[C@@H]3COP(=O)(S)O[C@H]3[C@@H](O)[C@H](n4cnc5c(N)ncnc54)O[C@@H]3COP(=O)(S)O[C@H]3[C@@H](O)[C@H](n4ccc5c(=O)[nH]c(N)nc54)O[C@@H]3COP(=O)(S)O[C@H]3[C@@H](O)[C@H](n4ccc(=O)[nH]c4=O)O[C@@H]3COP(=O)(S)O[C@H]3[C@@H](O)[C@H](n4ccc(N)nc4=O)O[C@@H]3COP(=O)(S)O[C@H]3[C@@H](O)[C@H](n4cnc5c(N)ncnc54)O[C@@H]3COP(=O)(S)O[C@H]3[C@@H](O)[C@H](n4cnc5c(N)ncnc54)O[C@@H]3CO)[C@H]2O)c(=O)n1 (some centres undefined)	3.5
